From paper PMC4512239 (Clinical cancer research : an official journal of the …, 2015)

Experiments:
p-S6 = p-S6 immunohistochemistry in pre- and post-treatment tumor biopsies; format: in vivo, human; conditions: 50 mg BD, post-treatment vs pre-treatment, mean H score
Summary of the method: (§1)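 Paired tumor biopsies taken before treatment and on days 8-15 of continuous oral twice-daily dosing, in a subset of expansion-cohort patients with advanced solid tumors. Patients fasted (water allowed) 2 h before and 1 h after each dose. Markers were scored by immunohistochemistry on post-treatment versus pre-treatment samples.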

MCF7 xenograft models = experiment: MCF7 xenograft growth inhibition; format: in vivo
advanced solid tumors = experiment: disease response by RECIST 1.1; format: in vivo, human; conditions: one each with ovarian and endometrial cancer
CYP isozymes = experiment: metabolism in human hepatocytes and heterologously expressed CYP isozymes; format: in vitro ADME
p-AKT = p-AKT immunohistochemistry in pre- and post-treatment tumor biopsies; format: in vivo, human; conditions: 50 mg BD
Summary of the method: as §1

p-4EBP1 = p-4EBP1 immunohistochemistry in pre- and post-treatment tumor biopsies; format: in vivo, human; conditions: 50 mg BD, post-treatment vs pre-treatment, mean H score
Summary of the method: as §1

p-AKT (S473) in PRP = experiment: p-AKT in platelet-rich plasma by Meso Scale Discovery immunoassay; format: in vivo, human
m-TORC1/2 = conditions: ATP competitive m-TORC1/2 inhibitor; cited from earlier work
SUVmax of tumors = experiment: FDG PET scans at baseline and day 8; format: in vivo, human; conditions: Part B, 50 mg BD, paired FDG PET scans
p-4EBP1 in PBMNCs = experiment: p-4EBP1 in peripheral blood mononuclear cells by flow cytometry; format: in vivo, human
[1] = clinical plasma pharmacokinetics; format: in vivo, human; conditions: for AUC / Cmax / half-life: human, plasma
[2] = 50 mg, 24 hours (12 hours after the 2nd BD dose)

In the case of `CNC(=O)c1cccc(-c2ccc3c(N4CCOC[C@@H]4C)nc(N4CCOC[C@@H]4C)nc3n2)c1` [AZD2014], the “evaluable paired biopsy samples with a reduction of p-S6 levels” value (p-S6) is reported as 8/8, the “total growth inhibition (TGI)” value (MCF7 xenograft models; 4500 nM.h free weekly AUC) is reported as over 70% and the “total growth inhibition (TGI)” value (MCF7 xenograft models; 17000 nM.h free weekly AUC) is reported as at least 100%. For the same compound, the “patients with prolonged stable disease on treatment for more than one year” value (advanced solid tumors) was “two patients”, the “metabolising CYP isozymes” value (CYP isozymes) was “primarily metabolised by CYP 3A5 and 2C8 with some contribution from 3A4” and the “induction of phosphorylation of AKT in post-treatment biopsies” value (p-AKT) was “no instances of induction of phosphorylation of AKT were seen”. For the same compound, the “paired biopsy samples with a reduction of p-AKT levels” value (p-AKT; post-treatment vs pre-treatment, mean H score) was 3/4, the “paired biopsy samples with a reduction of p-4EBP1 levels” value (p-4EBP1) was 3/7 and the “mean % change from baseline in p-AKT” value (p-AKT (S473) in PRP; [2]) was −2%. The “mean % change from baseline in p-AKT” value (p-AKT (S473) in PRP; single 50 mg dose, 6-8 hours) was −37%, the “mean % change from baseline in p-AKT” value (p-AKT (S473) in PRP; single 50 mg dose, 2 hours) was −62% and the IC50 (m-TORC1/2) was 2.81 nM. The “patients attaining a partial response (30% reduction in SUVmax)” value (SUVmax of tumors) was 3/11, the “patients with a reduction of SUVmax” value (SUVmax of tumors) was 8/11 and the “mean % change from baseline in p-4EBP1” value (p-4EBP1 in PBMNCs; [2]) was −21%. For the same compound, the “mean % change from baseline in p-4EBP1” value (p-4EBP1 in PBMNCs; single 50 mg dose, 6-8 hours) was about −41%, the “free weekly AUC, average” value ([1]; 50mg BD solution, converted from total exposure with MW and 5.47% free) was 11.05 µM·h and the “Cmin SS, Gmean” value ([1]; 50 mg BD, n=27) was 169.5 ng/mL. The “Cmin SS, range” value ([1]; 50 mg BD, n=27) was 0 to 2120 ng/mL, the “dose proportionality of Geomean exposure (AUC and Cmax)” value ([1]; 25 to 100 mg) was “increased greater than proportionally with increasing dose” and the AUC ([1]; oral, 25 mg, AUC, Gmean, Single dose, N=6) was 1640 ng·h/mL. It also gave an AUC ([1]; oral, 25 mg, AUC, Range, Single dose, N=6) of 883 to 2730 ng·h/mL, an AUC ([1]; oral, 25 mg, AUCss, Gmean, Steady state, 25 mg BD, N=6) of 2980 ng·h/mL and an AUC ([1]; oral, 25 mg, AUCss, Range, Steady state, 25 mg BD, N=6) of 1000 to 6560 ng·h/mL. The Cmax ([1]; oral, 25 mg, Cmax ss, Gmean, Steady state, 25 mg BD, N=6) was 747 ng/mL, the Cmax ([1]; oral, 25 mg, Cmax ss, Range, Steady state, 25 mg BD, N=6) was 227 to 1450 ng/mL and the Cmax ([1]; oral, 25 mg, Cmax, Gmean, Single dose, N=6) was 435 ng/mL. The Cmax ([1]; oral, 25 mg, Cmax, Range, Single dose, N=6) was 221 to 681 ng/mL, the half-life ([1]; oral, 25 mg, t½, Mean, Single dose, N=6) was 2.96 h and the half-life ([1]; oral, 25 mg, t½, Range, Single dose, N=6) was 0.88 to 6.71 h. It also gave a half-life ([1]; oral, 25 mg, t½, ss, Mean, Steady state, 25 mg BD, N=6) of 2.89 h, a half-life ([1]; oral, 25 mg, t½, ss, Range, Steady state, 25 mg BD, N=6) of 1.34 to 4.06 h and an AUC ([1]; oral, 50 mg, AUC, Gmean, Single dose, N=27) of 4020 ng·h/mL. The AUC ([1]; oral, 50 mg, AUC, Range, Single dose, N=27) was 453 to 12600 ng·h/mL, the AUC ([1]; oral, 50 mg, AUCss, Gmean, Steady state, 50 mg BD, N=37) was 6690 ng·h/mL and the AUC ([1]; oral, 50 mg, AUCss, Range, Steady state, 50 mg BD, N=37) was 1280 to 47800 ng·h/mL. The Cmax ([1]; oral, 50 mg, Cmax ss, Gmean, Steady state, 50 mg BD, N=37) was 1660 ng/mL, the Cmax ([1]; oral, 50 mg, Cmax ss, Range, Steady state, 50 mg BD, N=37) was 657 to 6410 ng/mL and the Cmax ([1]; oral, 50 mg, Cmax, Gmean, Single dose, N=27) was 1150 ng/mL. For the same compound, the Cmax ([1]; oral, 50 mg, Cmax, Range, Single dose, N=27) was 234 to 2840 ng/mL, the half-life ([1]; oral, 50 mg, t½, Mean, Single dose, N=27) was 2.48 h and the half-life ([1]; oral, 50 mg, t½, Range, Single dose, N=27) was 0.9 to 8.04 h. The half-life ([1]; oral, 50 mg, t½, ss, Mean, Steady state, 50 mg BD, N=37) was 3.01 h, the half-life ([1]; oral, 50 mg, t½, ss, Range, Steady state, 50 mg BD, N=37) was 1.18 to 4.8 h and the AUC ([1]; oral, 70 mg, AUC, Gmean, Single dose, N=5) was 8970 ng·h/mL. It also gave an AUC ([1]; oral, 70 mg, AUC, Range, Single dose, N=5) of 6010 to 14200 ng·h/mL, an AUC ([1]; oral, 70 mg, AUCss, Range, Steady state, 70 mg BD, N=2) of 7500 to 22500 ng·h/mL and a Cmax ([1]; oral, 70 mg, Cmax ss, Range, Steady state, 70 mg BD, N=2) of 1500 to 3870 ng/mL. The Cmax ([1]; oral, 70 mg, Cmax, Gmean, Single dose, N=5) was 2380 ng/mL, the Cmax ([1]; oral, 70 mg, Cmax, Range, Single dose, N=5) was 1440 to 3690 ng/mL and the half-life ([1]; oral, 70 mg, t½, Mean, Single dose, N=5) was 3.11 h. The half-life ([1]; oral, 70 mg, t½, Range, Single dose, N=5) was 1.35 to 5.98 h, the half-life ([1]; oral, 70 mg, t½, ss, Range, Steady state, 70 mg BD, N=2) was 3.63 to 4.23 h and the AUC ([1]; oral, 100 mg, AUC, Gmean, Single dose, N=4) was 9670 ng·h/mL. The AUC ([1]; oral, 100 mg, AUC, Range, Single dose, N=4) was 4770 to 16100 ng·h/mL, the Cmax ([1]; oral, 100 mg, Cmax, Gmean, Single dose, N=4) was 2790 ng/mL and the Cmax ([1]; oral, 100 mg, Cmax, Range, Single dose, N=4) was 1410 to 5050 ng/mL. It also gave a half-life ([1]; oral, 100 mg, t½, Mean, Single dose, N=4) of 3.23 h, a half-life ([1]; oral, 100 mg, t½, Range, Single dose, N=4) of 0.82 to 6.49 h and a half-life ([1]; po, terminal elimination half-life, patients) of about 3 h.
